This passage reports IC50 and Activity results from ChEMBL document CHEMBL3286230, “Tetra- and pentacyclic triterpene acids from the ancient anti-inflammatory remedy frankincense as inhibitors of microsomal prostaglandin E(2) synthase-1” (J Nat Prod, 2014).

For experiment [1], the target named is T1, Prostaglandin E synthase (Homo sapiens, UniProt O14684).
T1 sequence (O14684 whole entry): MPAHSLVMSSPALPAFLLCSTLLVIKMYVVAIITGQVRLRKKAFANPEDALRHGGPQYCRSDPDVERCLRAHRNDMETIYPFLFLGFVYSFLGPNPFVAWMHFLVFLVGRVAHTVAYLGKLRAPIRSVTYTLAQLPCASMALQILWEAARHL
Put plainly: Inhibition of microsomal PGES1 isolated from IL-1beta-stimulated human A549 cells preincubated for 15 mins followed by substrate addition measured after 1 min by RP-HPLC analysis. The class given is cell-free. The gist of the method:
(§1)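 Enzyme source: microsomes from A549 cells, cultured 16 h at 37 °C and 5% CO2, then given fresh medium and induced with IL-1β (1 ng/mL) for 72 h. Microsomes were prepared by sonication and centrifugation at 174000g. Membranes in 0.1 M potassium phosphate pH 7.4 with 2.5 mM GSH were preincubated with compound or DMSO vehicle for 15 min at 4 °C. PGH2 (20 μM final) was added and the reaction ran 1 min at 4 °C. It was stopped with FeCl2/citric acid containing 11β-PGE2 as internal standard. PGE2 was measured by SPE and RP-HPLC; n = 3–4, mean + SEM.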

A short description of experiment [2]: Cytotoxicity against human IMR32 cells after 48 hrs by MTT assay. The class given is functional, cell-based. The conditions noted are these: IMR-32, 48 h.
The target of experiment [3] is T2, Prostaglandin E synthase (Homo sapiens) (UniProt O14684).
T2 sequence (whole entry): T1 sequence (O14684 whole entry)
Put plainly: Inhibition of microsomal PGES1 isolated from IL-1beta-stimulated human A549 cells assessed as residual activity at 10 uM preincubated for 15 mins followed by substrate addition measured after 1 min by RP-HPLC analysis relative to control. The class given is cell-free. The gist of the method:
as §1

Experiment [4] is described as follows: Cytotoxicity against human NB39 cells after 48 hrs by MTT assay. The class given is functional, cell-based. As to conditions: NB39, 48 h. For orientation: Tetrazolium dyes change colour on reduction, which living cells bring about.
Experiment [5] deals with SK-N-SH. Kind of experiment: Cytotoxicity against human SK-N-SH cells after 48 hrs by MTT assay. The class given is functional, cell-based.
In experiment [6] the target is T3, Prostaglandin G/H synthase 1 (Ovis aries, UniProt P05979).
T3 sequence (P05979 whole entry): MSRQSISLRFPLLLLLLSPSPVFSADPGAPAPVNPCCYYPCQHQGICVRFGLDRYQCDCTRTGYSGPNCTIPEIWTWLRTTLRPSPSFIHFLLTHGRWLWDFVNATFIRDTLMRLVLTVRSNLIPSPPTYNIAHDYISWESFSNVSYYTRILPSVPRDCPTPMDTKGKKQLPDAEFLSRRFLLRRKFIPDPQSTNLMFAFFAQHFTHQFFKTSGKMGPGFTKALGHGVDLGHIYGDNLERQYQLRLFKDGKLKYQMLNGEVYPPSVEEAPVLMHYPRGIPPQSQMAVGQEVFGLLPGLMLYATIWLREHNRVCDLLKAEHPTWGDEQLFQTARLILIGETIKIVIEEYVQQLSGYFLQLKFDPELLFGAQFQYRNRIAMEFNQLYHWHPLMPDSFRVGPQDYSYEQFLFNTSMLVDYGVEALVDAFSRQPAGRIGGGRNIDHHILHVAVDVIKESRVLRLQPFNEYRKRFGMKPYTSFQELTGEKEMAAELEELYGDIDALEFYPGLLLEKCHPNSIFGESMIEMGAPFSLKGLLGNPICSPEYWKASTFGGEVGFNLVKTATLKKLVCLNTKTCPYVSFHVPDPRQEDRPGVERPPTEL
Put plainly: Inhibition of ovine COX-1 using arachidonic acid as substrate preincubated for 5 mins followed by substrate addition measured after 5 mins by HPLC analysis.

Experiment [7] concerns the target T4, Prostaglandin G/H synthase 2 (Homo sapiens, UniProt P35354).
T4 sequence (P35354 whole entry): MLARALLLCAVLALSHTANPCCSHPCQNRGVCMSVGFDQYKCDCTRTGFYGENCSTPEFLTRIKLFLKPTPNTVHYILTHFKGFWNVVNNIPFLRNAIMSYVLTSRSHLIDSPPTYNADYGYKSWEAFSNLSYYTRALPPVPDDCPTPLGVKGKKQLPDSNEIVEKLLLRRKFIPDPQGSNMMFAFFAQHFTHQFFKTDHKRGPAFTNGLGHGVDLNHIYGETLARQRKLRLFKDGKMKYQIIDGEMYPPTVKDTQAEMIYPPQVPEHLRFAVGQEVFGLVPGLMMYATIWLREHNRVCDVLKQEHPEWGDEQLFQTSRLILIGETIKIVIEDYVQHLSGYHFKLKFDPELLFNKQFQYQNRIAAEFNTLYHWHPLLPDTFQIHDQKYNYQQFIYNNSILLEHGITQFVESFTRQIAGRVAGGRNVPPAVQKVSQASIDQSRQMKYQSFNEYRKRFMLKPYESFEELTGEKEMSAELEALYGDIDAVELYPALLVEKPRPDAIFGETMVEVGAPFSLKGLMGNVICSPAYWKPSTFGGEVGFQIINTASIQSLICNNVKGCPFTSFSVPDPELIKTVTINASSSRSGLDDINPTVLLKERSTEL
Put plainly: Inhibition of human recombinant COX-2 using arachidonic acid as substrate preincubated for 5 mins followed by substrate addition measured after 5 mins by HPLC analysis.

Experiment [8] addresses T5, Prostaglandin G/H synthase 1 (Ovis aries) (UniProt P05979).
T5 sequence (whole entry): T3 sequence (P05979 whole entry)
Kind of experiment: Inhibition of ovine COX-1 using arachidonic acid as substrate assessed as residual activity at 10 uM preincubated for 5 mins followed by substrate addition measured after 5 mins by HPLC analysis relative to control.

The target in experiment [9] is T4, Prostaglandin G/H synthase 2. Put plainly: Inhibition of human COX-2 using arachidonic acid as substrate assessed as PGE2 formation after 2 mins by LC-MS/MS analysis.
Experiment [10] concerns the target T3, Prostaglandin G/H synthase 1. Kind of experiment: Inhibition of ovine COX-1 using arachidonic acid as substrate assessed as PGE2 formation after 2 mins by LC-MS/MS analysis.

A word on the IC50: it is the concentration that gives 50% inhibition. `C=C(C)[C@@H]1CC[C@]2(C)CC[C@]3(C)[C@H](CC[C@@H]4[C@@]5(C)CC[C@H](OC(C)=O)[C@](C)(C(=O)O)[C@@H]5CC[C@]43C)[C@@H]12`: the 50% inhibitory concentration (IC50) was determined as 10 µM in [1], 4.1 µM in experiment [2], 4.1 µM in experiment [4] and 4.1 µM in experiment [5]. For the same compound, the Activity in [3] came out at 51.4%.

Take `CC(=O)O[C@@H]1CC[C@]2(C)C3=C(CC[C@H]2C1(C)C)[C@@]1(C)CC[C@@H]([C@H](CCC=C(C)C)C(=O)O)[C@]1(C)CC3`: the 50% inhibitory concentration (IC50) in experiment [1] is 0.4 µM; in experiment [6], above 10 µM; in experiment [7], above 10 µM. In addition, the Activity in experiment [3] stood at 36.8%; in experiment [8] it was 63.2%.

Consider `CC(=O)O[C@@H]1CC[C@]2(C)[C@H]3CC[C@@]4(C)[C@H]([C@H](CCC=C(C)C)C(=O)O)CC[C@]4(C)C3=CC[C@H]2C1(C)C`, for which the values for the IC50 in [1] and in [6] were 0.4 µM and above 10 µM, respectively. In addition, in [3], the Activity is 20.6%.

Turning to `CC(C)=CCC[C@H](C(=O)O)[C@@H]1CC[C@]2(C)C3=C(CC[C@@]12C)[C@@]1(C)CC[C@H](O)C(C)(C)[C@@H]1CC3`, the figures for the half-inhibitory concentration (IC50) in experiment [1], in experiment [6] and in experiment [7] were 1.2 µM, above 10 µM and above 10 µM, respectively. Also, the results for the Activity in experiment [3] and in [8] were 29.2% and 82.3%, respectively.

Regarding `CC(C)[C@@H]1CC[C@]2(C)[C@H](CC=C3[C@@H]4[C@@H](C)[C@H](C)CC[C@]4(C)CC[C@]32C)[C@@]1(C)CCC(=O)O`, in experiment [1], the IC50 was above 10 µM. Further, the Activity in experiment [3] was determined as 92.4%.

For `CC(C)=CCC[C@H](C(=O)O)[C@@H]1CC[C@]2(C)C3=C(CC[C@@]12C)[C@@]1(C)CC[C@@H](O)C(C)(C)[C@@H]1CC3`, the concentration for half-maximal inhibition (IC50) in [1] was 1.1 µM; in experiment [6] it was above 10 µM. For the same compound, the Activity amounted to 3.5% in experiment [3] and 81.9% in experiment [8].

As to `C=C(C)[C@@H]1CC[C@]2(C)CC[C@]3(C)[C@H](CC[C@@H]4[C@@]5(C)CC[C@H](O)[C@](C)(C(=O)O)[C@@H]5CC[C@]43C)[C@@H]12`, the IC50 in experiment [1] turned out to be 8.5 µM; in [2] it was 4.1 µM; in [4], 4.1 µM; in experiment [5], 4.1 µM. The Activity in experiment [3] was determined as 43.1%.

Take `CC(C)=CCC[C@H](C(=O)O)[C@H]1CC[C@]2(C)C3=C(CC[C@@]12C)[C@@]1(C)CCC(=O)C(C)(C)[C@H]1CC3` [BETA-ELEMONIC ACID]: the results for the half-inhibitory concentration (IC50) in experiment [1], in experiment [6] and in [7] were 0.9 µM, above 10 µM and above 10 µM, respectively. Moreover, the Activity is 16.7% in [3] and 81.1% in experiment [8].

`C=C(C)[C@@H]1CC[C@]2(C)[C@H](CC=C3[C@@H]4[C@@H](C)[C@H](C)CC[C@]4(C)CC[C@]32C)[C@@]1(C)CCC(=O)O`: the IC50 in experiment [1], in experiment [9] and in experiment [10] was above 10 µM each time. Further, the Activity in experiment [3] is 83.9%.

Take `CC(C)[C@@H]1CC[C@]2(C)[C@H](CC=C3[C@@H]4CC(C)(C)CC[C@]4(C)CC[C@]32C)[C@@]1(C)CCC(=O)O`: the IC50 in experiment [1] is above 10 µM. For the same compound, the Activity in experiment [3] amounted to 74.1%.

As to `CC(C)=CCC[C@H](C(=O)O)[C@@H]1CC[C@]2(C)C3=CC[C@H]4C(C)(C)[C@H](O)CC[C@]4(C)[C@H]3CC[C@@]12C`, the IC50 in [1] is 3 µM; in experiment [6] it was above 10 µM; in experiment [7], above 10 µM. In addition, the Activity in experiment [3] is 29.6%; in experiment [8], 69.6%.

For the compound `CC(C)[C@@H]1CC[C@]2(C)[C@H](C(=O)C=C3[C@@H]4[C@@H](C)[C@H](C)CC[C@]4(C)CC[C@]32C)[C@@]1(C)CCC(=O)O`, the values for the IC50 in [1], in [6] and in experiment [7] were 1 µM, above 10 µM and above 10 µM, respectively. For the same compound, the values for the Activity in experiment [3] and in [8] were 21.6% and 64.8%, respectively.

Take `C=C(C)[C@@H]1CC[C@]2(CO)CC[C@]3(C)[C@H](CC[C@@H]4[C@@]5(C)CC[C@H](OC(C)=O)[C@](C)(C(=O)O)[C@@H]5CC[C@]43C)[C@@H]12`: the IC50 in [1] was 0.9 µM; in [6], above 10 µM; in experiment [7], above 10 µM. In addition, the Activity came out at 31.1% in [3] and 90.7% in experiment [8].
